Screening data deposited in PubChem by Johns Hopkins Ion Channel Center.
Shown are actives, neighbours in structure and some others; about 2.9% of the full set was active somewhere.
TRPC4 agonist – activators of mouse TRPC4 channel, primary screen, Fluo4 calcium, HEK293 TRPC4beta/mu-opioid cells. B-score at 10 µM. Fluo4 calcium fluorescence; active compounds read high. AID 2237, 2010. actives 0.49% (n = 310,000). Short transient receptor potential channel 4 (Mus musculus), Q9QUQ5;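 active = B-score above 5 SD of library B-scores, and initial fluorescence ratio not above library mean plus 5 SD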;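 also: positive B-score marks a calcium rise read as TRPC4 activation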
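Assay system: HEK293 stable line with TRPC4beta plus mu-opioid receptor. Times: dye 45 min RT, read 110 s. Measured by: kinetic Fluo4 calcium fluorescence. Measure: B score of integrated ratio. Controls: assay buffer as low control, maximal DAMGO as high control.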
TRPC4 block – inhibitors of mouse TRPC4 channel, primary screen, Fluo4 calcium, HEK293 TRPC4beta/mu-opioid cells | Short transient receptor potential channel 4 (Mus musculus), Q9QUQ5 | DAMGO-evoked Fluo4 calcium flux; active compounds read low | B-score at 10 µM | actives 0.39% (n = 300,000);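 active = B-score over 3 SD under the library average, no early fluorescence shift, positive overall ratio signal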
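System: stable TRPC4beta/mu-opioid receptor HEK293 cells; Dosing: single-point compound dosing; Measured by: Fluo4 Ca2+ flux fluorescence; Read-out basis: per-well B score of integrated baseline-normalized Fluo4 ratio.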
TRPC6 act – mouse TRPC6 channel activators, primary screen, cell-based, HEK293, membrane potential dye; HEK293-TRPC6 membrane potential dye fluorescence; active compounds read high; actives 0.13% (n = 310,000); B-score at 10 µM; Short transient receptor potential channel 6 (Mus musculus), Q61143;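 active = B-score of the integrated fluorescence ratio above library mean plus 3 SD, and starting fluorescence ratio within library mean plus 5 SD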;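 also: higher score means more depolarization so channel activation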
TRPC6 inh – mouse TRPC6 channel inhibitors, primary screen, cell-based, HEK293, membrane potential dye; B-score at 10 µM; ACh-evoked depolarization; active compounds read low; actives 1.1% (n = 310,000); Short transient receptor potential channel 6 (Mus musculus), Q61143;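 active = B-score under library mean minus 3 SD, initial fluorescence not abnormally high, positive integrated signal ratio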;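 also: B-score derived from integrated fluorescence ratio over the kinetic read; more negative B-score means stronger inhibition of depolarization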
Kir21 inh – inhibitors of mouse Kir2.1 inward-rectifier potassium channel; Inward rectifier potassium channel 2 (Mus musculus), P35561; HEK293-Kir2.1, FluxOR thallium flux fluorescence; active compounds read low; B-score at 10 µM; actives 0.85% (n = 310,000); AID 1672, 2009;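 active = fluorescence ratio B-score at or below minus 3 SD of library scores, with starting-brightness B-score within 2 SD, cut at about -4.2 in these data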;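 also: channel flux triggered by added potassium and thallium sulfate stimulus; B-score of peak minus minimum fluorescence over baseline after thallium stimulus; more negative B-score means stronger Kir2.1 block with less thallium influx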
TRPC4 potent – positive allosteric modulators of TRPC4, primary screen, cell-based, mouse TRPC4beta, HEK293 mu-opioid, Fluo-4 calcium | Short transient receptor potential channel 4 (Mus musculus), Q9QUQ5 | DAMGO EC20, Fluo-4 Ca2+ flux; active compounds read high | B-score at 10 µM | actives 0.42% (n = 310,000) | AID 2227, 2009;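 active = B-score of calcium response area above 5 SD of library B-scores, with initial fluorescence ratio within 5 SD of library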;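 also: B-score of integrated fluorescence ratio over time as area under calcium response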
* = called active by the depositor; i = inactive.

SMILES	TRPC4 agonist	TRPC4 block	TRPC6 act	TRPC6 inh	Kir21 inh	TRPC4 potent
Cc1ccc(C(=O)N/N=C/c2cccc(OC(=O)/C=C/c3ccco3)c2)cn1	i	i	i	i	2.31	i
COC(=O)CS(=O)(=O)c1nnc([C@H](Cc2ccccc2)NC(=O)OC(C)(C)C)o1	i	-5*	i	i	-2.92	i
CCCCN(C)CCC(=O)Nc1ccc2c(c1)CCC2	63*	i	i	i	-0.26	i
O=[N+]([O-])c1cc([N+](=O)[O-])c2oc(-c3ccccc3)c(Br)c2c1O	i	i	i	i	-0.97	i
COC(=O)C(Cc1cccc(C)n1)(c1ccccc1)c1ccccc1	i	-7*	i	i	-3.48	i
Cc1ccc(CN2CCC(c3nc4ccc(Cl)cc4[nH]3)CC2)cc1	i	i	i	i	-9.98*	i
COCc1ccc(CN2CCCC(CO)(Cc3ccccc3C)C2)o1 (stereo not given)	i	i	i	i	-2.46	i
Cc1ccccc1CC1(CO)CCCN(Cc2ccn[nH]2)C1 (stereo not given)	i	i	i	i	-0.94	i
CC1(C(=O)N2CCC(CC3CC(c4cccc(Br)c4)=NO3)(C(=O)NCC3CCCCC3)CC2)CC1 (stereo not given)	i	i	i	i	3	i
N#C/C(N)=C(/C#N)N=Cc1cccc(Cl)c1	i	i	i	i	-2.51	11*
O=C(CSc1nnc(C2CC2)n1CC1CCCO1)Nc1cccc(Cl)c1 (stereo not given)	i	i	i	i	-1.17	i
COCc1c(C(=O)OC)nnn1-c1ccc(C(F)(F)F)cc1[N+](=O)[O-]	i	i	i	i	0.04	i
COc1ccc(C2=NOC(Cn3c(Cc4ccc(Cl)cc4)nc4c3c(=O)n(C)c(=O)n4C)C2)cc1 (stereo not given)	i	i	i	i	1.52	10*
CN1CCC(OC(=O)c2cccc(Br)c2)CC1	i	i	i	i	-0.51	i
CC1=NN(c2ccccc2)C(=O)/C1=C/c1ccc(Cl)cc1	i	i	i	i	-0.05	10*
NC(=S)N/N=C1/CCSc2ccc3ccccc3c21	i	i	i	i	-0.17	17*
O=S(=O)(Nc1cc2nc3ccccc3nc2n1Cc1ccccc1)c1ccc(Cl)cc1	i	i	25.7*	i	-9.53	i
CCCCCn1c(=NC(=O)c2ccco2)c(C(=O)OCC)cc2c(=O)n3ccccc3nc21	i	i	i	i	-0.11	i
CCn1c(N2CCN(S(=O)(=O)c3ccc(Cl)cc3)CC2)nc2ccccc21	i	i	i	i	-0.11	i
CC(C)C(=O)Nc1ccc(C(=O)Nc2nnc(C(C)(C)C)s2)cc1	i	-6*	i	i	0.5	i
CCOC(=O)CN1C(=O)C(=O)N(Cc2cccc(C)c2)C1=O	i	i	i	i	0.04	i
OCC1(CCc2ccccc2)CCN(C/C=C/c2ccccc2)CC1	i	i	i	i	0.66	i
COC(=O)c1ccc(C)c(NS(=O)(=O)c2cn(C)nc2C)c1	i	i	i	i	0.37	i
O=C(COc1ccc(F)cc1Cl)N(Cc1nnc(-c2ccccc2Cl)o1)C1CC1	i	i	i	i	-4.2	i
O=C(ONC1=NCCCCC1)c1cccc([N+](=O)[O-])c1	i	i	i	i	-0.03	i
SMILES	TRPC4 agonist	TRPC4 block	TRPC6 act	TRPC6 inh	Kir21 inh	TRPC4 potent
COc1cccc(CNc2ccc(S(N)(=O)=O)cc2)c1OCc1ccccc1F	i	i	i	i	-5.07*	i
O=c1c2cccc3c2c(nn1CN1CCOCC1)-c1ccccc1-3	i	i	i	i	0.62	i
COc1cc(CNCCNC(=O)c2nonc2N)ccc1OCc1ccc(Cl)cc1	i	i	i	i	-6.65*	i
CN(C)C(CNC(C(=O)Nc1ccc(F)cc1)c1ccccc1)c1ccccc1 (stereo not given)	139*	i	i	i	-1.75	i
Cn1c(COc2ccccc2O)[n+](C)c2ccccc21	i	i	i	i	0.35	i
CC(C)c1nc(SCC(=O)Nc2ccc(N(C)C)cc2)c2ccccc2n1	i	i	i	i	-1.26	i
Cc1cc(C(=O)NCC(c2cccs2)N2CCOCC2)ccc1[N+](=O)[O-] (stereo not given)	i	i	i	i	-1.33	i
COC(=O)c1ccc(CO/N=C(\NC(C)=O)c2nonc2NC(C)=O)cc1	i	i	i	i	-0.96	i
CCOc1cc(CNC2CCCC2)cc(Cl)c1OCc1ccccc1	i	-6*	i	i	-8.76*	i
O=C(Nc1ccccc1)N1CCCC(c2nc(-c3cccs3)no2)C1 (stereo not given)	47*	i	i	i	-2.03	i
CCCNc1nc(-c2ccccc2)c(C(=O)OCC)cc1C#N	i	i	i	i	-1	i
Clc1ccc(-c2c[n+](Cc3cccc(Cl)c3)c3n2CCC3)cc1	i	-6*	i	i	0.39	i
Cc1ccc(S(=O)(=O)N2CCSC2c2ccco2)cc1 (stereo not given)	i	i	i	i	-4.31*	i
COc1ccc(CCC(=O)Nc2cccc(S(=O)(=O)N(C)C)c2)cc1OC	i	i	i	i	-0.83	i
CC(NC(=O)Nc1nnc(C(F)(F)F)s1)N1C(=O)C2C3C=CC(C3)C2C1=O (stereo not given)	i	i	i	i	0.64	i
